One may read the IC50 as the concentration needed to halve the response being measured. Low readings indicate higher potency, high ones lower potency.

In assay [1] the target is Sodium-dependent serotonin transporter (Rattus norvegicus, UniProt P31652). The experiment in a line: Inhibition of [3H]paroxetine (0.2 nM) binding to 5-HT transporter. The procedure, abridged: (§1)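 IC50 is taken as inhibition of specific binding. Values are mean ± standard error of three or four experiments, with triplicate determinations at each concentration.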
In assay [2] the target is Norepinephrine transporter (Rattus norvegicus, UniProt Q9WTR4). Briefly: Inhibition of [3H]nisoxetine (0.5 nM) binding to Noradrenaline transporter. The procedure, abridged:
as §1

In assay [3] the target is Sodium-dependent dopamine transporter (Rattus norvegicus, UniProt P23977). The experiment in a line: Displacement of [3H]WIN-35428(0.5 nM) from Dopamine transporter. In outline:
as §1
(In general: Displacement assays read how much labelled ligand stays bound in the presence of the test substance.)

Sodium-dependent dopamine transporter, sequence (P23977 whole entry): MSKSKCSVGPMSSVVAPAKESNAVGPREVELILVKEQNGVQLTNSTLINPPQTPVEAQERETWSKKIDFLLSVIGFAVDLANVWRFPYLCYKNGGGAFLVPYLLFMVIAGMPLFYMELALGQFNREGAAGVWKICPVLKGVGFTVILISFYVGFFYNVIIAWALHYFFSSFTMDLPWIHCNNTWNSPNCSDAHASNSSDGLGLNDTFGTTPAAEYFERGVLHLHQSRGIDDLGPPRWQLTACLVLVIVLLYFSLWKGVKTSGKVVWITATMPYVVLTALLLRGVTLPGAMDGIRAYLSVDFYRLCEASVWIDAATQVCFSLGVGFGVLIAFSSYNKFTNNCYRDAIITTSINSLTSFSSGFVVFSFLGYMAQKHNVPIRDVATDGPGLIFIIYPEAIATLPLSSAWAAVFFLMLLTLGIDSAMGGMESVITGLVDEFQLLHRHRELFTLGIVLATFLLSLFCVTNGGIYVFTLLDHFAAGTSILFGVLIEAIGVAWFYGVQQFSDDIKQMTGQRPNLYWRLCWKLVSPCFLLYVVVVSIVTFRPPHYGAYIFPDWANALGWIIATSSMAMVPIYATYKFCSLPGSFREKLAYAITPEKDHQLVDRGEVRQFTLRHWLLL
Norepinephrine transporter, sequence (Q9WTR4 whole entry): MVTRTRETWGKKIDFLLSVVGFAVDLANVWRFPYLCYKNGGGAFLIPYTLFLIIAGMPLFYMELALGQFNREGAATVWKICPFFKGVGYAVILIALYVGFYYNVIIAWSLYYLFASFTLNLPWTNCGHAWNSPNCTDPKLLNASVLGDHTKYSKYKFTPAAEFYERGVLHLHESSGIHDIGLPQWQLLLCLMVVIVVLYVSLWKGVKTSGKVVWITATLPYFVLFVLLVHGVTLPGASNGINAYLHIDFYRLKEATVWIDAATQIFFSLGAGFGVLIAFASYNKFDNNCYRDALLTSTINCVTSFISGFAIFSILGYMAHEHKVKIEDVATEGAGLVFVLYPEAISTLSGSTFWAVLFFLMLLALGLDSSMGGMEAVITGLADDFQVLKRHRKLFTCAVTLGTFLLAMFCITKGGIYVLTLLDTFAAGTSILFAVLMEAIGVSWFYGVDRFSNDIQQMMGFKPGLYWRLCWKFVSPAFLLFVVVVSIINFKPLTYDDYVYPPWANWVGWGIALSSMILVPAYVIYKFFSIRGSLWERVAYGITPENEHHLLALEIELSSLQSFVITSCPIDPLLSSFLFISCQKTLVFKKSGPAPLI
Sodium-dependent serotonin transporter, sequence (P31652 whole entry): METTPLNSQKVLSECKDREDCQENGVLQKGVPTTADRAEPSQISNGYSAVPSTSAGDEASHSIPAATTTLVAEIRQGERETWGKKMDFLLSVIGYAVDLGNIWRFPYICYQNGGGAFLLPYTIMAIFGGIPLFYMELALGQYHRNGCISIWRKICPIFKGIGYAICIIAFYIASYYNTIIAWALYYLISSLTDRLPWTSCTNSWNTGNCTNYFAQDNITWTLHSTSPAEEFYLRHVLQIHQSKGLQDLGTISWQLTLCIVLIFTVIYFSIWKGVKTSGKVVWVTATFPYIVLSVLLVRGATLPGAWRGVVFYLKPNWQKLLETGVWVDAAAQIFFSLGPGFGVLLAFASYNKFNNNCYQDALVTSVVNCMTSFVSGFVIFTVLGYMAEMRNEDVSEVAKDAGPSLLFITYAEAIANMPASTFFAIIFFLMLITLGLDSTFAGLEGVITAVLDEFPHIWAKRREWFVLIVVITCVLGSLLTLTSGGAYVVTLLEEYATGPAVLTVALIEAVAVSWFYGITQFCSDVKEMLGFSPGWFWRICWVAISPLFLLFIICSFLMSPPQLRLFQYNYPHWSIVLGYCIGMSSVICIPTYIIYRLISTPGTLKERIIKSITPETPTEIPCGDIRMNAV

With `Fc1ccc([C@H]2CC3CCC(N3)[C@@H]2COc2ccc3c(c2)OCO3)cc1` (stereo partly specified), the IC50 in assay [1] was determined as 90 nM; in assay [2], 2500 nM; in assay [3] it was 142 nM.

Regarding `Fc1ccc([C@@H]2CC3CCC(N3)[C@H]2COc2ccc3c(c2)OCO3)cc1` (stereo in doubt; 4c), the concentration for half-maximal inhibition (IC50) in assay [1] came out at 5.62 nM; in assay [2] it was 14.4 nM; in assay [3], 3.86 nM.

Consider `CN1C2CC[C@@H]1[C@@H](COc1ccc3c(c1)OCO3)[C@H](c1ccc(F)cc1)C2`, for which the values for the IC50 in assay [1], in assay [2] and in assay [3] were 88.1 nM, 27600 nM and 1050 nM, respectively.

Take `Fc1ccc([C@H]2CC3CCC(N3)[C@H]2COc2ccc3c(c2)OCO3)cc1` (stereo in doubt; 4f): the values for the half-inhibitory concentration (IC50) in assay [1], in assay [2] and in assay [3] were 19 nM, 1990 nM and 403 nM, respectively.

Consider `CN1C2CC[C@@H]1C[C@H](c1ccc(F)cc1)[C@@H]2COc1ccc2c(c1)OCO2`, for which the figures for the IC50 in assay [1], in assay [2] and in assay [3] were 294 nM, 5300 nM and 308 nM, respectively.

For the molecule `CN1C2CC[C@@H]1[C@@H](COc1ccc3c(c1)OCO3)[C@@H](c1ccc(F)cc1)C2`, the IC50 was found to be 178 nM in assay [1], 12400 nM in assay [2] and 298 nM in assay [3].

Take `Fc1ccc([C@@H]2CC3CCC(N3)[C@@H]2COc2ccc3c(c2)OCO3)cc1` (stereo partly specified): the IC50 in assay [1] was determined as 55.8 nM; in assay [2] it was 1690 nM; in assay [3], 27.6 nM.

As for `CN1C2CC[C@@H]1C[C@H](c1ccc(F)cc1)[C@H]2COc1ccc2c(c1)OCO2`, the half-maximal inhibitory concentration (IC50) is 52.9 nM in assay [1], 26600 nM in assay [2] and 172 nM in assay [3].

Take `Fc1ccc([C@H]2CC3CCC(N3)[C@H]2COc2ccc3c(c2)OCO3)cc1` (stereo in doubt; 4a): the IC50 in assay [1] is 480 nM; in assay [2], 37400 nM; in assay [3], 835 nM.

Take `Fc1ccc([C@@H]2CC3CCC(N3)[C@H]2COc2ccc3c(c2)OCO3)cc1` (stereo in doubt; 4d): the IC50 worked out at 424 nM in assay [1], 17300 nM in assay [2] and 1210 nM in assay [3].

As to `CN1C2CC[C@@H]1[C@H](COc1ccc3c(c1)OCO3)[C@H](c1ccc(F)cc1)C2`, the figures for the 50% inhibitory concentration (IC50) in assay [1], in assay [2] and in assay [3] were 447 nM, 2920 nM and 1500 nM, respectively.

With `CN1C2CC[C@@H]1C[C@@H](c1ccc(F)cc1)[C@@H]2COc1ccc2c(c1)OCO2`, the results for the IC50 in assay [1], in assay [2] and in assay [3] were 422 nM, 123 nM and 3.01 nM, respectively.

For the origin of these results see ChEMBL document CHEMBL1131114 (J Med Chem, 1998).
